According to article PMC4855275 (Experimental & Molecular Medicine, 2016):
“Also recorded” adds a separate entry of the source.

What was measured:
PAK1^T423E [1] = target: T1, PAK1^T423E (Homo sapiens, UniProt Q13153, T423E); conditions: reported; ref [11], [12]; cited from earlier work
Wt-PAK1 (full-length) = conditions: reported; ref [11], [12]; cited from earlier work
[2] = target: PAK1^T423E/LL (H83L/H86L) (Homo sapiens, UniProt Q13153, H83L/H86L/T423E); test: In vitro kinase assay with LL mutant of active PAK1; format: biochemical; conditions: 40 μM, 0.5 h
Procedure, shortened: (§1)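 Preincubated with test compound or DMSO 0.5 h, 30 °C, then 5 μCi [γ-³²P]ATP 0.5 h, 30 °C. 15% SDS-PAGE; MBP phosphorylation read by autoradiography; total MBP immunoblot as loading control; ≥3 experiments.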

PBD-LL (H83L/H86L) = PBD-LL (H83L/H86L) (Homo sapiens, UniProt Q13153, H83L/H86L); test: SPR binding to mutated PBD; conditions: 100 μM compound
Procedure, shortened: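 GST-tagged wild-type or H83L/H86L PAK1 PBD was expressed in E. coli, purified on glutathione-Sepharose, and amine-coupled to CM5 chips (~10 000 RU), with GST as control. Test compound (100 μM) was flowed at 20 μl min⁻¹, 25 °C, in 10 mM HEPES, 150 mM NaCl, 0.005% P20, 0.4% DMSO, pH 7.4. Sensorgrams were representative of ≥3 independent experiments.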

full-length PAK3 = full-length PAK3 (Homo sapiens, UniProt O75914); test: In vitro inhibition of PAK family members, PAK3; format: biochemical; conditions: 40 μM, with Cdc42•GTP
PAK1^T423E [3] = target: T1, PAK1^T423E; test: In vitro PAK1 assay with active PAK1; format: biochemical; conditions: 0.5 h; 40 μM in Figure 3c
Procedure, shortened: as §1

pMEK1^S298 in 293T cells = test: MEK1 S298 phosphorylation downstream of PAK1; format: cell-based; conditions: 293T cells with myc-PAK1 and GFP-V12Cdc42, 20 μM, 2 h
Procedure, shortened: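 293T co-transfected with myc-PAK1 and GFP-V12Cdc42. After 24 h, test compound at 20 μM for 2 h. Lysates immunoblotted for pPAK1 T423 and pMEK S298; expressed proteins checked with anti-Myc and anti-GFP. Membranes blocked in 3% BSA/TBS-T, primary antibody 1 h RT, HRP secondary, chemiluminescence. At least three independent experiments.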

PBD of PAK1 (Wt-PBD) = PBD of PAK1 (Wt-PBD) (Homo sapiens, UniProt Q13153); test: SPR binding to immobilized GST-PBD; conditions: Kd for the compound–PBD interaction, 25 °C, 1:1 Langmuir model
Procedure, shortened: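 GST (reference) and wild-type GST-PBD amine-coupled to CM5 chips at about 10 000 RU. Runs at 25 °C in 10 mM HEPES, 150 mM NaCl, 0.005% P20, 0.4% DMSO, pH 7.4. Test compound injected at 12.5, 25, 50 or 100 μM, 20 μl min⁻¹. Kd taken as kd/ka from a 1:1 Langmuir fit. At least three independent experiments.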

full-length PAK1 = full-length PAK1 (Homo sapiens, UniProt Q13153); test: In vitro inhibition of PAK family members, PAK1; format: biochemical; conditions: 40 μM, with Cdc42•GTP
[4] = target: myc-PAK3 (pT421) in HeLa cells (Homo sapiens, UniProt O75914); test: Sorbitol-induced PAK3 autophosphorylation in cells; format: cell-based; conditions: 20 μM for 2 h, then 0.4 M sorbitol
Procedure, shortened: (§2)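 HeLa transfected (Lipofectamine, 24 h) with 2 μg myc-PAK1 or myc-PAK3 cDNA. Cells exposed to test compound 2 h, then 0.4 M sorbitol 0.5 h; lysed in HEPES/Triton buffer with NaF and vanadate. Immunoblotted with anti-phospho-group I PAK antibody (PAK1 T423; PAK3 T421); myc-PAK levels by anti-Myc; chemiluminescent detection; ≥3 experiments.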

[5] = target: myc-PAK1 (pT423) in HeLa cells (Homo sapiens, UniProt Q13153); test: Sorbitol-induced PAK1 autophosphorylation in cells; format: cell-based; conditions: 20 μM for 2 h, then 0.4 M sorbitol
Procedure, shortened: as §2

HeLa cells = test: Cell viability / cytotoxicity; format: cell-based; conditions: for Light-induced cytotoxicity: during FRET analysis
Procedure, shortened: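 HeLa seeded at 2 × 10⁵ cells per ml. Test compound at 20 μM final for 2, 4, 6, 8 or 12 h at 37 °C. WST-8 then added (10% v/v final) for 2 h at 37 °C; absorbance read at 450 nm.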

[6] = test system: R1K3 (PAK1 CD replaced by PAK3 CD) in HeLa cells; test: CD-swapping experiment, R1K3; format: cell-based; conditions: 20 μM for 2 h, then 0.4 M sorbitol
[7] = target: YFP-PBD and CFP-V12Cdc42 fusion proteins in HeLa cells (Homo sapiens, UniProt Q13153); test: FRET analysis of V12Cdc42–PBD interaction in cells; format: cell-based; conditions: 20 μM, 1.5 h
Procedure, shortened: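 HeLa on poly-L-lysine-coated coverslips transfected with YFP-PBD and CFP-V12Cdc42 plasmids. At 12 h post-transfection, DMSO or 20 μM test compound applied and imaged over 1.5 h (ex 433 nm; em 475 nm CFP, 530 nm FRET). Background-subtracted FRET/CFP ratio used as efficiency, normalised to time zero = 1; 16 cells per compound.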

[8] = target: Cdc42–PBD interaction (PBD of PAK1) (Homo sapiens, UniProt Q13153); test: ELISA of the Cdc42–PBD interaction; format: binding
Procedure, shortened: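 Wells coated overnight at 4 °C with His-tagged PAK1 PBD (1 μg ml⁻¹) in carbonate–bicarbonate buffer, pH 9.6; TBS-T washes. GST-Cdc42 loaded with GTPγS (0.5 h, RT), then GST-Cdc42(GTPγS) (100 ng ml⁻¹) with test compound for 0.5 h RT and 1 h 37 °C. Bound Cdc42 detected with HRP-anti-GST (200 ng ml⁻¹, 1 h, 37 °C) and ABTS (pH 5.6, 15–30 min); stopped with 1% SDS; A405.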

Cdc42–PBD interaction = Cdc42–PBD interaction (Homo sapiens, UniProt Q13153); test: SPR of Cdc42•GTP binding to immobilized PBD in presence of compound; conditions: 10 µM compound
Sequence of Cdc42–PBD interaction (Q13153 67-150): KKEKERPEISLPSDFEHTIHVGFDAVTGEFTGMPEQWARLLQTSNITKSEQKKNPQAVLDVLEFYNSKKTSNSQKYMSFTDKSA

Sequence of myc-PAK1 (pT423) in HeLa cells (Q13153 whole entry): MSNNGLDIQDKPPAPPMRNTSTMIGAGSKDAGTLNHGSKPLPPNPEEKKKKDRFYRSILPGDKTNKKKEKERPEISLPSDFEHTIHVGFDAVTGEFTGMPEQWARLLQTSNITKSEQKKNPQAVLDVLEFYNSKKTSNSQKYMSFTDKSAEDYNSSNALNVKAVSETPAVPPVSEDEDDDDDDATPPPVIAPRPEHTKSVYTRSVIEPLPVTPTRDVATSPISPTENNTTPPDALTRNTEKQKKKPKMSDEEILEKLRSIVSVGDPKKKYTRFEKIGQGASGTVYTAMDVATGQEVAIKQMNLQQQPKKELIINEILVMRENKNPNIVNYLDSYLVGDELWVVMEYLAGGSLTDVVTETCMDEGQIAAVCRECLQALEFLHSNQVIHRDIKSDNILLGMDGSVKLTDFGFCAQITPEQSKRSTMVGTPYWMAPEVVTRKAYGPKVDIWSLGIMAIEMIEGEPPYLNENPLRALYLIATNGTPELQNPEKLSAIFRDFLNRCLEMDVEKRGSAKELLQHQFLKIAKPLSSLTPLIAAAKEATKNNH
Sequence of full-length PAK1 (Q13153 whole entry): as above
Sequence of Cdc42–PBD interaction (PBD of PAK1) (Q13153 67-150): as the sequence (Q13153 67-150) above
T1 sequence (Q13153 whole entry T423E): as the sequence (Q13153 whole entry) above, with T423E counted along it
Sequence of PBD of PAK1 (Wt-PBD) (Q13153 67-150): as the sequence (Q13153 67-150) above
Sequence of PBD-LL (H83L/H86L) (Q13153 67-150 H83L/H86L): as the sequence (Q13153 67-150) above, with H17L, H20L counted along it
Sequence of myc-PAK3 (pT421) in HeLa cells (O75914 1-544 isoform O75914-2): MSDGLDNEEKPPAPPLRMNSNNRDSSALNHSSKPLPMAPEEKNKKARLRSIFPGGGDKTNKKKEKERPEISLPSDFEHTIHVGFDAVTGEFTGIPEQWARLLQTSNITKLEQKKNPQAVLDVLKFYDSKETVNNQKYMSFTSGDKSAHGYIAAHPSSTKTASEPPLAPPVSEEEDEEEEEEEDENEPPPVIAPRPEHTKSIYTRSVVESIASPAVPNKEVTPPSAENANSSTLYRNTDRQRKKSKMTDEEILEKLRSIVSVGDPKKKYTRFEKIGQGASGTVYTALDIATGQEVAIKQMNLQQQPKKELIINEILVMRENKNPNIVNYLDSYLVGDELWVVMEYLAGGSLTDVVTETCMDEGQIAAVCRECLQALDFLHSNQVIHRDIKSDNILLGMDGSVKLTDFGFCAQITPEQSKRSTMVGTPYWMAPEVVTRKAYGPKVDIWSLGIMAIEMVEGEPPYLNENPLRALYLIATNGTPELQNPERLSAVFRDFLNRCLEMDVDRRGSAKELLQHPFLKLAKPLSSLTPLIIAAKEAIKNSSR
Sequence of PAK1^T423E/LL (H83L/H86L) (Q13153 whole entry H83L/H86L/T423E): as the sequence (Q13153 whole entry) above, with H83L, H86L, T423E counted along it
Sequence of YFP-PBD and CFP-V12Cdc42 fusion proteins in HeLa cells (Q13153 67-150): as the sequence (Q13153 67-150) above
Sequence of full-length PAK3 (O75914 1-544 isoform O75914-2): as the sequence (O75914 1-544 isoform O75914-2) above

SMILES | Binding affinity to PBD-LL compared with Wt-PBD (PBD-LL (H83L/H86L)) | Kd (PBD of PAK1 (Wt-PBD)) [µM] | Inhibition of full-length PAK1 (MBP phosphorylation) (full-length PAK1) | PAK1 autophosphorylation (pT423) [5] | Inhibition of sorbitol-activated R1K3 [6] | Inhibitory activity on the Cdc42–PBD interaction [8] | Interference with the Cdc42–PBD interaction (Cdc42–PBD interaction) | Light-induced cytotoxicity (HeLa cells) | other results
Oc1ccc2ccccc2c1SSc1c(O)ccc2ccccc12 [IPA-3, 2,2′-dihydroxy-1,10-dinaphthyldisulfide] |  |  |  |  |  |  |  |  | Susceptibility of PAK1^T423E to inhibition (PAK1^T423E [1]): not susceptible to inhibition; Inhibition of Cdc42-dependent activation of wild-type group I PAKs (Wt-PAK1 (full-length)): effectively inhibit
O=C1C=CC(=O)c2ccccc21 [compound 7, 1,4-naphthoquinone] | significantly reduced (to approximately half of those for Wt-PBD binding) | < 7 | suppressed the activities of both PAK1 and PAK3 to a similar degree | greatly suppressed; also recorded: almost completely inhibited | almost completely inhibited |  |  |  | Inhibitory effect on PAK1^T423E/LL [2]: little inhibitory effect; Inhibition of full-length PAK3 (MBP phosphorylation) (full-length PAK3): suppressed the activities of both PAK1 and PAK3 to a similar degree; MBP phosphorylation by PAK1^T423E (PAK1^T423E [3]): markedly suppressed; pMEK1^S298 levels (pMEK1^S298 in 293T cells): markedly decreased; PAK3 autophosphorylation (pT421) [4]: greatly suppressed; also recorded: specifically inhibited; Cytotoxicity (HeLa cells; HeLa cells, 20 μM): no significant cytotoxicity; FRET efficiency [7]: decreased
COC(=O)C1=CC(=O)c2ccccc2C1=O [compound 8, 2-methoxycarbonyl-1,4-naphthoquinone] | significantly reduced (to approximately half of those for Wt-PBD binding) | < 7 |  |  |  | high inhibitory activities |  |  | 
O=C1C=C(Br)C(=O)c2ccccc21 [compound 13, 2-Bromo-1,4-NQ] |  |  | selective inhibition of PAK1 | only weakly suppressed |  | high inhibitory activities | effectively interfered with the Cdc42–PBD interaction | light-induced cytotoxicity | 
O=C1C=C(Cl)C(=O)c2ccccc21 [compound 14, 2-Chloro-1,4-NQ] |  |  | selective inhibition of PAK1 | greatly suppressed; also recorded: almost completely inhibited | almost completely inhibited | high inhibitory activities | effectively interfered with the Cdc42–PBD interaction | light-induced cytotoxicity | 
